Series [1] deals with AML12. In words: Cytotoxicity against mouse AML12 cells assessed as cell viability at 5 uM measured after 24 hrs by MTT assay. The class given is cell-based. The note with it: aml12, 24 h.
Series [2] has as its system AML12. In words: Activation of CPT1A in mouse AML12 cells assessed as inhibition of oleic acid-induced lipid accumulation using L-carnitine and palmitoyl CoA as substrates pretreated with ETO for 6 hrs followed by addition of compound at 40 uM measured after 48 hrs by […] reagent based enzymatic assay. The class given is cell-based. Summed up: (§1)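 Lysates of AML12 cells grown in medium with 0.15 mM oleic acid. Cells pretreated 6 h with ETO or with DMSO, then exposed to compound for 24 h (legend says 48 h). Lysis by sonication in 0.5 M Tris, 0.15 M KCl and protease inhibitors. Protein measured by Bradford. Activity expressed as nmol CoA-SH released per min per mg protein. Mean ± SEM, n = 3.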

Series [3] concerns AML12. Put plainly: Inhibition of oleic acid-induced lipid accumulation in mouse AML12 cells with Si-RNA-induced ACSL1 knockdown. The class given is functional, cell-based.
For series [4], the system named is AML12. In words: Inhibition of oleic acid-induced lipid accumulation in mouse AML12 cells with Si-RNA-induced FADS3 knockdown. The class given is functional, cell-based.
Series [5] has as its system AML12. In words: Cytotoxicity against mouse AML12 cells assessed as cell viability at 20 uM measured after 24 hrs by MTT assay. It is filed as cell-based. The note with it: aml12, 24 h. On the technique in general: Formazan colour is commonly taken as a measure of viable cells.
For series [6], the system named is AML12. In words: Inhibition of oleic acid-induced lipid accumulation in mouse AML12 cells assessed as increased expression of CPT1A preincubated with ETO at 40 uM measured after 24 hrs by Oil red O staining based microscopic assay. The class given is functional, cell-based. An outline of the steps: (§2)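 AML12 cells either transfected with siRNA against CPT1A or pretreated with 20 μM etomoxir, with negative-control comparison. Cells then loaded with oleic acid and exposed to compound at 40 μM for 24 h. Lipid read by Oil Red O staining with image quantification. Mean ± SEM, n = 3.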

For series [7], the system named is AML12. Put plainly: Cytotoxicity against mouse AML12 cells assessed as cell viability at 40 uM measured after 24 hrs by MTT assay. It is filed as cell-based. The note with it: aml12, 24 h.
Series [8] concerns AML12. Put plainly: Inhibition of oleic acid-induced lipid accumulation in mouse AML12 cells with Si-RNA-induced ECHS1 knockdown. It is filed as functional, cell-based.
For series [9], the system named is AML12. Put plainly: Activation of CPT1A in mouse AML12 cells assessed as inhibition of oleic acid-induced lipid accumulation using L-carnitine and palmitoyl CoA as substrates pretreated with ETO for 6 hrs followed by addition of compound at 20 uM measured after 48 hrs by […] reagent based enzymatic assay. It is filed as cell-based. Summed up:
as §1

Series [10] relates to AML12. In words: Inhibition of oleic acid-induced lipid accumulation in mouse AML12 cells at 40 uM preincubated with oleic acid for 24 hrs followed by addition of compounds and measured after 24 hrs by Oil red O staining based microscopic assay. The class given is functional, cell-based. Summed up: (§3)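 Normal mouse liver AML12 cells loaded with 0.15 mM oleic acid in BSA to induce lipid droplets, then given compound for 24 h. DMSO vehicle as control. Stained with Oil Red O and quantified by image analysis. Mean ± SEM, n = 3.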

The subject of series [11] is AML12. In words: Cytotoxicity against mouse AML12 cells assessed as cell viability at 10 uM measured after 24 hrs by MTT assay. It is filed as cell-based. The note with it: aml12, 24 h.
For series [12], the system named is AML12. Put plainly: Activation of CPT1A in mouse AML12 cells assessed as inhibition of oleic acid-induced lipid accumulation using L-carnitine and palmitoyl CoA as substrates at 20 uM measured after 48 hrs by […] reagent based assay relative to control. The class given is cell-based. The note with it: filed as activator. Summed up: as §1
For series [13], the system named is AML12. In words: Activation of CPT1A in mouse AML12 cells assessed as inhibition of oleic acid-induced lipid accumulation using L-carnitine and palmitoyl CoA as substrates at 40 uM measured after 48 hrs by […] reagent based enzymatic assay relative to control. The note with it: filed as activator. The class given is cell-based. An outline of the steps: as §1

Series [14] relates to AML12. In words: Inhibition of oleic acid-induced lipid accumulation in mouse AML12 cells with siRNA-induced CPT1A knockdown at 40 uM measured after 24 hrs by Oil red O staining based microscopic assay. It is filed as functional, cell-based. Summed up: as §2
Series [15] deals with AML12. In words: Inhibition of oleic acid-induced lipid accumulation in mouse AML12 cells at 20 uM preincubated with oleic acid for 24 hrs followed by addition of compounds and measured after 24 hrs by Oil red O staining based microscopic assay. The class given is functional, cell-based. Summed up: as §3

Structures are written as SMILES. The source made the active and inactive calls. No cut-off for these calls is given here.

With `CC(C)c1ccc2c(c1)C(=O)C[C@H]1[C@](C)(C(=O)O)CCC[C@]21C`, the Activity entry in the series with AML12 [1], in the series on AML12 [5], in the series on AML12 [7] and in the series with AML12 [11] was “Non-Toxic” in each case. The result in the series with AML12 [2] and with AML12 [9] was inactive. Moreover, the inhibition result with AML12 [3], in the series on AML12 [4], with AML12 [8], with AML12 [10] and in the series on AML12 [15] was “Active” each time. In addition, the inhibition entry in the series on AML12 [6] and in the series with AML12 [14] was “inactive” each time. Further, the fold change (FC) in the series with AML12 [12] came out at 1.5; in the series with AML12 [13], 1.6.
